According to BindingDB's records for doi:10.1016/j.ejmech.2019.111879 (University of Bonn, 2020):

Tests used:
Adenosine receptor A3 [1] = target: T1, Adenosine receptor A3 (Rattus norvegicus, UniProt P28647); assay: Antagonist activity at rat A3AR expressed in CHO cells assessed as reduction in NECA-induced inhibition of forskolin-stimulated cAMP accumulation at 3 uM incubated for 2 hrs by fluorescence based assay
T1 sequence (P28647 whole entry): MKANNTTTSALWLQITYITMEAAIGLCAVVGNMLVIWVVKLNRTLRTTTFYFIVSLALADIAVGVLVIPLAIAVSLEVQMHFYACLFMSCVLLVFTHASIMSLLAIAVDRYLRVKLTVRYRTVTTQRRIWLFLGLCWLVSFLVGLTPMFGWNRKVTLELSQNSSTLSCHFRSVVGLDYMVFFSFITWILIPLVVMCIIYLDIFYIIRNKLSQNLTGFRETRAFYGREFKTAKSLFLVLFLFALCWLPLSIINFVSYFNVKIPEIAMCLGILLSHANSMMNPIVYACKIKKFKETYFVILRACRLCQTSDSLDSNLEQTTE
In short: (§1)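 CHO cells stably expressing rat A3 AR, seeded at 150,000-200,000 cells/well. Cells washed, then held 2 h at 37 °C in HBSS with 20 mM HEPES (pH 7.3) and 2 U/ml adenosine deaminase. Forskolin (10 μM) plus NECA concentration series added at 36.5 °C, with or without test compound. Stopped by hot lysis solution (90 °C, 4 mM Na2EDTA, Triton X-100). Data normalized to forskolin (100%) and buffer (0%). KB calculated, n=3.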

Adenosine receptor A3 [2] = target: T1, Adenosine receptor A3; assay: Antagonist activity at rat A3AR expressed in CHO cells assessed as reduction in NECA-induced inhibition of forskolin-stimulated cAMP accumulation at 10 uM incubated for 2 hrs by fluorescence based assay; in short: as §1
Adenosine receptor A3 [3] = target: T1, Adenosine receptor A3; assay: Antagonist activity at rat A3AR expressed in CHO cells assessed as reduction in NECA-induced inhibition of forskolin-stimulated cAMP accumulation incubated for 2 hrs by fluorescence based assay; in short: as §1
Adenosine receptor A1 = target: T2, Adenosine receptor A1 (Rattus norvegicus, UniProt P25099); assay: Displacement of [3H]DPCPX from rat brain cortical membrane A1AR assessed as GTP shift
T2 sequence (P25099 whole entry): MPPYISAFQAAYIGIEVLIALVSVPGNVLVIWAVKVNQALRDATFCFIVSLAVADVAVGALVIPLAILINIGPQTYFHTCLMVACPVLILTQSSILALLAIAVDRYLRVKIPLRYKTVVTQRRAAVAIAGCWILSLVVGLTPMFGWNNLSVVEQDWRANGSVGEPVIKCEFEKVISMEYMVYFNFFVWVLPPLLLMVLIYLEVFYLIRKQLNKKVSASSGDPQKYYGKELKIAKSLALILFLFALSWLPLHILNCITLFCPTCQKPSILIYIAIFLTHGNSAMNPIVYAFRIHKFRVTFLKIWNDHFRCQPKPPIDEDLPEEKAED

| Structure (SMILES) | EC50 (Adenosine receptor A3 [1]) | EC50 (Adenosine receptor A3 [2]) | EC50 (Adenosine receptor A3 [3]) | GTP shift (Adenosine receptor A1) |
| --- | --- | --- | --- | --- |
| O=C(Nc1nc(-c2ccccc2)c(-c2nc3ccccc3c(=O)n2-c2ccc(Cl)cc2)s1)c1ccco1 | 57 nM | 1720 nM | 5.3 nM |  |
| COc1ccc(C(=O)Nc2nc(-c3ccccc3)c(C(=O)c3ccc(C)cc3)s2)cc1 |  |  |  | 1 |
| O=C(Nc1nc(-c2ccccc2)c(C(=O)c2ccc(Cl)cc2)s1)c1ccccc1 |  |  |  | 1 |
| O=C(Nc1nc(-c2ccccc2)c(C(=O)c2ccc(F)cc2F)s1)c1ccccc1 |  |  |  | 0.9 |
| Cc1ccc(C(=O)c2sc(NC(=O)c3ccco3)nc2-c2ccccc2)cc1 |  |  |  | 1.3 |
